High-throughput results from PubChem BioAssay.
Most compounds without a hit are left out; they make up all but 2.1% or so of the library.
CRFBP-R2 block – antagonists of CRF-BP/CRF-R2 complex, primary screen, cell-based, HEK293, calcium dye fluorescence, uHTS; inhibition, % at 11.8 µM; AID 588475, 2011; CRF-induced calcium fluorescence; 0.59% of 350,000 active;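 active = inhibition of the ligand-induced calcium signal above about 50% at the single tested concentration, limit read from the data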
TRPML3 ag – human TRPML3 channel agonists, primary screen, cell-based, HEK293 TRPML3-YFP, Fluo-8 calcium fluorescence, 3 µM | activation, % at 3 µM | 100% = the carbachol control signal | Mucolipin-3 (Homo sapiens), Q8TDD5 | AID 1448, 2008 | 0.29% of 220,000 active;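 active = activation above its plate's cutoff, the mean activation of the plate's test wells plus 3 SD, cut at about 12% in these data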;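 also: 0% = DMSO only wells and 100% = carbachol wells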
Target sequence (Q8TDD5 whole entry, looked up): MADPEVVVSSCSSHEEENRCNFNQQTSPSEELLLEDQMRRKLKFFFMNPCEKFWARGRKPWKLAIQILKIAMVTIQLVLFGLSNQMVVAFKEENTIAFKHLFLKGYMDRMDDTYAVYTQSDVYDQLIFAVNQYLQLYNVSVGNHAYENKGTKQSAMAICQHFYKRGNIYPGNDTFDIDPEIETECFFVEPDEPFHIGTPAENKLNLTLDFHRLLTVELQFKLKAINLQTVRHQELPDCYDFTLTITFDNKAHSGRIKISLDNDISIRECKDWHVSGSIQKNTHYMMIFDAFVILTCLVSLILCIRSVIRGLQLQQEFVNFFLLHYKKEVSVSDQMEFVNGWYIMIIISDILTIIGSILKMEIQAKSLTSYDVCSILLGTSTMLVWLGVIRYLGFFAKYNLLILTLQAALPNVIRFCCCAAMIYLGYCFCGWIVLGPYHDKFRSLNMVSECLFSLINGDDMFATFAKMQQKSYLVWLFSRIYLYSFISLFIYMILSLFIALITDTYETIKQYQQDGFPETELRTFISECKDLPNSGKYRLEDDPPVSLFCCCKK
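Test system: HEK293 cells stably carrying human TRPML3-YFP; Doses: single dose, 3 µM final nominal compound, 0.3% DMSO final; Schedule: dye loading 1 h 37 °C then 30 min ambient, 125 s read; Technique: Fluo-8 calcium fluorescence; Benchmarks: high control carbachol 87 µM, low control DMSO.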
CRFR2-BP ag – agonists of CRF-BP/CRF-R2 complex, primary screen, cell-based, HEK293, calcium dye fluorescence, uHTS; CRF-binding protein / CRF receptor 2 complex (human); calcium dye fluorescence (FLIPR); percent of saturating CRF peptide response; activation, % at 13.2 µM; 0.46% of 350,000 active; AID 588473, 2011;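 active = activation of at least 50%, plus an integration ratio under a set limit after plate pattern correction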;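 also: plate controls were neutral control wells without compound for no effect and CRF at EC100 for full effect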
VIM-2 inh – VIM-2 metallo-beta-lactamase inhibitors, primary screen, biochemical, epi-absorbance readout, Pseudomonas aeruginosa enzyme; purified VIM-2, nitrocefin hydrolysis, epi-absorbance fluorescence; inhibition, % at 5.6 µM; 0.89% of 290,000 active; AID 1527, 2009;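 active = inhibition above the mean of all tested compounds plus 3 SD, cutoff set per screening run, cut at about 7.5% in these data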;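 also: red hydrolysis product quenches plate fluorescence so inhibitors raise well fluorescence; 0% = enzyme with DMSO and 100% = DMSO without enzyme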
IMP-1 inh – IMP-1 metallo-beta-lactamase inhibitors, primary screen, biochemical, epi-absorbance readout, Pseudomonas aeruginosa enzyme; metallo-beta-lactamase IMP-1 (Pseudomonas aeruginosa); purified IMP-1, nitrocefin hydrolysis, epi-absorbance fluorescence; inhibition, % at 5.6 µM; 0.45% of 290,000 active; AID 1556, 2009;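 active = inhibition above the mean plus 3 SD of all compounds in the same screening run, cut at about 4.5% in these data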;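 also: 0% = IMP-1 with DMSO and 100% = DMSO wells lacking enzyme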
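System: Purified recombinant IMP-1 metallo-beta-lactamase enzyme | Measured by: Fluorescence quenching readout, ex 480/em 530 nm | Replication: Singlicate | Incubation: 15 min preincubation plus 25 min reaction at 25 °C | Evaluation: Percent inhibition from optical density relative to buffer-blank wells | Benchmarks: DMSO with and without IMP-1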
zfTRPN1 agonist – zebrafish TRPN1 channel agonists, primary screen, cell-based, HEK293, calcium fluorescence. transient receptor potential cation channel N1 (TRPN1/NompC), Danio rerio. HEK293 zebrafish TRPN1-YFP, Fluo-8 calcium fluorescence; 100% = response to 87 µM carbachol. activation, % at 3 µM. 0.18% of 220,000 active;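 active = activation above its plate's cutoff, the mean activation of test wells on that plate plus 3 SD, cut at about 19% in these data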;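 also: 0% = DMSO alone and 100% = 87 µM carbachol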
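Assay system: Zebrafish TRPN1-YFP in HEK293 cells | Incubation: Dye loading 1 h at 37 °C, then 30 min room temperature | Measured by: Kinetic Fluo-8 fluorescence, ex 470-495, em 515-575 nm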
An asterisk follows results filed as active; . = not tested or not shown.

SMILES	CRFBP-R2 block	TRPML3 ag	CRFR2-BP ag	VIM-2 inh	IMP-1 inh	zfTRPN1 agonist
CC1(c2ccc(OC(F)F)cc2)NC(=O)N(CC(=O)Nc2ccccc2)C1=O (centres undefined)	-33.7	.	76.1*	-2.1	-2.1	.
CC(Nc1nc2ccccc2n2cnnc12)c1ccccc1 (centres undefined)	-20.8	0.6	-0.6	-4.9	-3.5	1.0
CC1(C)OC(=O)C(=Cc2ccc(-c3ccc(S(N)(=O)=O)cc3)o2)C(=O)O1	81.2*	1.6	1.5	1.1	34.3*	0.5
Cc1c(OCC(=O)N2CCC(C(=O)O)CC2)ccc2c3c(c(=O)oc12)CCCC3	-13.6	.	1.3	4.3	-3.6	.
CC(NC(=O)COC(=O)C1(C)CC1(Cl)Cl)c1ccccc1 (centres undefined)	54.1*	.	0.4	.	.	.
COc1cccc(N(C(=O)C2CSC(=O)C2)C(C(=O)NC(C)(C)C)c2ccncc2)c1 (centres undefined)	9.0	1.2	-0.7	-2.4	-2.1	-1.3
CN(C)c1ccc(/C=C2\SC(=O)N(CC(O)Cn3c4ccccc4c4ccccc43)C2=O)cc1 (centres undefined)	-103.0	-0.2	95.8*	-4.5	-4.7	1.2
CCCC1=NN2C(=N)/C(=C\c3cc(C)n(-c4cc(C)cc(C)c4)c3C)C(=O)N=C2S1	-60.5	0.5	51.0*	0.6	-0.4	-0.3
CCOC(=O)c1c(C)[nH]c(C)c1S(=O)(=O)NCc1ccccc1C	-4.2	.	-1.8	-0.2	0.7	.
COc1ccc2[nH]c(C(=O)O)c(CCC(=O)O)c2c1	-0.7	1.2	-0.9	-4.8	1.5	0.8
CC#CC(=O)N1CCC(n2nccc2NC(=O)CCc2ccccc2)CC1	-7.0	.	0.9	.	.	.
O=C1N=c2ccccc2=C1c1sc(Nc2ccc(O)cc2)nc1O	60.1*	0.1	1.6	-4.0	5.1*	0.2
CCOc1ccc(CCNC(=O)COC(=O)c2nccnc2N)cc1OCC	-1.9	.	0.1	.	.	.
CC(=O)Nc1ccc(NC(=O)C(C)OC(=O)C2CCCCC2)cc1 (centres undefined)	52.1*	.	-6.5	.	.	.
Cc1cc(C)c(C)c(S(=O)(=O)NCC(=O)NCC2CCCCC2)c1C	-10.1	.	0.0	2.8	-2.1	.
O=C(O)C1C2C=CC(C2)C1C(=O)NCCCN1CCCC1=O (centres undefined)	-7.9	.	-0.2	0.9	11.8*	.
COCC(C)NS(=O)(=O)c1ccc(NC(=O)c2ccccn2)cc1 (centres undefined)	-1.0	2.0	1.7	-3.2	-3.3	5.9
CSCCC(NC(=O)c1ccccc1)C(=O)N/N=C(\C)c1ccccc1 (centres undefined)	-90.3	0.2	111.5*	-0.2	-3.1	-0.6
CCn1c(=O)c(C(=O)NNC(=O)c2ccccc2Cl)c(O)c2ccccc21	-0.9	.	48.1	-3.6	-5.6	.
CN1CC(=O)N(CC(=O)N2CCC(Cc3ccccc3)CC2)C1=O	100.0*	0.7	0.3	-1.3	-0.7	1.8
COC(=O)c1cc(Sc2cccc(Cl)c2Cl)ccn1	-4.0	-0.4	-2.6	9.2*	-1.6	-2.2
COc1cc(/C=C2\SC(c3ccc(C)cc3)=NC2=O)ccc1O	-120.0	-0.3	50.2*	6.9	2.7	1.2
CC(C)CN(C(=O)COC(=O)/C=C/c1ccc(Cl)c(Cl)c1)c1c(N)n(Cc2ccccc2)c(=O)[nH]c1=O	10.3	.	4.4	.	.	.
CC(C)(C)c1ccc(C(=O)N2CCN(c3ccc(N4CCOCC4)nn3)CC2)cc1	13.6	.	0.2	.	.	.
Cc1cc(=O)oc(C)c1C(=O)Nc1ccc2ncccc2c1	-63.7	1.0	78.2*	0.5	-2.2	3.0
SMILES	CRFBP-R2 block	TRPML3 ag	CRFR2-BP ag	VIM-2 inh	IMP-1 inh	zfTRPN1 agonist
O=C(Nc1ccccc1C(=O)Nc1ccncc1)c1ccccc1	17.4	.	-1.6	2.8	-1.3	.
COc1ccc(-c2nc(C#N)c(N3CCN(C(=O)c4ccco4)CC3)o2)cc1OC	-9.2	.	0.0	0.0	7.7*	.
COc1ccc(OC)c2c(C)c(C)[nH]c12	12.2	0.2	-0.8	8.2*	0.1	0.2
Nc1nn2c(C(F)(F)F)cc(=O)[nH]c2c1N=Nc1cccc(F)c1	87.0*	-0.2	-7.4	-3.9	-5.4	-0.4
CCOC(=O)Oc1ccc2c(=O)c(Oc3cccc(C)c3)coc2c1	52.4*	-1.3	-4.4	1.9	-3.1	-0.3
O=C1CC(Nc2cc(=O)[nH]c(=O)[nH]2)C(=O)N1c1ccccc1Cl (centres undefined)	82.3*	-0.5	2.4	-2.0	-2.9	1.4
Cc1ccc(N(C(=O)Cn2nnc(-c3ccccc3F)n2)C(C(=O)NC2CCCC2)c2ccncc2)cc1 (centres undefined)	50.7*	.	-0.2	-0.2	-2.4	.
COc1ccc(OC)c(C(=O)Cn2cnc3ccccc3c2=O)c1	-6.2	.	0.4	-2.8	-2.8	.
CCC/C(C#Cc1ccc(N(C)C)cc1)=C1/c2ccccc2C(=O)N1c1ccccc1	-36.5	.	78.7*	.	.	.
COCCCn1c(-c2ccc(Cl)cc2)n[nH]c1=S	0.5	0.3	-0.8	5.7	-3.2	-0.9
CN(C)CCn1c2c(c(SCC(=O)Nc3ccc4c(c3)OCCO4)nc1=O)CCCC2	0.7	.	-1.1	.	.	.
COc1ccccc1N(C)S(=O)(=O)c1ccc(Cl)c(C(=O)NNC(=O)c2ccccc2O)c1	-1.0	.	-0.2	-2.5	-1.3	.
Brc1ccc(C2=Nn3c(nnc3-c3ccncc3)SC2)cc1	.	0.4	.	9.2*	-2.8	0.3
O=C(NCc1ccccc1)c1ccc(CS(=O)Cc2cccc(Cl)c2)o1 (centres undefined)	5.6	.	-1.0	.	.	.
CCCc1nc(SCc2cccnc2)c2c(=O)n(C)c(=O)n(C)c2n1	-20.9	-0.1	-1.9	10.3*	-4.5	0.3
Cc1c(CC(Cl)(Cl)Cl)c2c(n1O)CC(C)(C)CC2=O	74.3*	1.6	55.0*	-0.6	-2.8	0.9
Cc1ccccc1CNC(=O)c1ccccc1N	55.0*	1.0	0.5	-3.7	-1.3	-0.5
Cc1ccc(N(C(=O)c2snc(C(N)=O)c2N)C(C(=O)NC2CCCC2)c2ccco2)cc1 (centres undefined)	-6.4	.	-0.9	-1.7	-0.3	.
COc1cccc2c3c(c(C)nc12)CCN3c1ccccc1	1.6	-0.2	-0.3	10.6*	-2.0	-0.2
Cc1ccnc(NS(=O)(=O)c2ccc(NC(=O)c3ccc(Cl)cc3[N+](=O)[O-])cc2)n1	-5.1	.	2.5	-1.4	-3.5	.
CCc1nc(NCCC(C)C)c(C#N)c2c1CCCC2	58.6*	0.8	4.3	-3.1	-4.6	0.0
Cn1c(=O)c2[nH]c(Cc3ccsc3)nc2n(C)c1=O	2.3	.	-3.1	.	.	.
